Holding throughout (parameters): scale not given: the % may be the effect or the level left
The species entered for assay [1] is Rattus norvegicus. Nature of the assay: Reduction in sterol level in CFE rat […] in serum at 0.1% of diet treated through diet for 6 days relative to control. The class given is functional. Summed up: (§1)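 Compound dissolved in methanol-chloroform (1:3 v/v), mixed into ground rat chow at 0.1, 0.05 or 0.025% (w/w), and solvent evaporated; controls received solvent-treated chow. Rats fed ad libitum with water for 6 days, then killed fed and bled. Serum sterols and triglycerides measured by autoanalyzer. Values given as percent of control, mean ± SE; significance by Student's t test.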

The species named for assay [2] is Rattus norvegicus. Nature of the assay: Reduction in sterol level in CFE rat […] in serum at 0.05% of diet treated through diet for 6 days relative to control. The assay is classed as functional. Summed up:
as §1

The species entered for assay [3] is Rattus norvegicus. The assay is described as follows: Reduction in sterol level in CFE rat […] at 0.025% of diet treated through diet for 6 days relative to control. The class given is functional, Serum. The method in brief: as §1
The species named for assay [4] is Rattus norvegicus. Nature of the assay: Reduction in triglyceride level in CFE rat […] in serum at 0.1% of diet treated through diet for 6 days relative to control. The class given is functional. The method in brief: as §1
The species named for assay [5] is Rattus norvegicus. Nature of the assay: Reduction in triglyceride level in CFE rat […] in serum at 0.05% of diet treated through diet for 6 days relative to control. The class given is functional. The method in brief:
as §1

For assay [6], the species on record is Rattus norvegicus. The assay is described as follows: Reduction in triglyceride level in CFE rat […] at 0.025% of diet treated through diet for 6 days relative to control. The assay is classed as functional, Serum. Summed up:
as §1

`CCCCCCCCCCCC(C)(C)Oc1ccc(C(=O)O)cc1`: the Activity in the assay filed under Rattus norvegicus [1] turned out to be 83%; in the assay listed under Rattus norvegicus [2], 88%; in the assay filed under Rattus norvegicus [3] it was 90%; in the assay filed under Rattus norvegicus [4] it was 63%; in the assay filed under Rattus norvegicus [5], 80%; in the assay listed under Rattus norvegicus [6] it was 74%.

Take `CCCCCCCCCCC/C=C/CCCOc1ccc(C(=O)O)cc1`: the Activity was determined as 69% in the assay filed under Rattus norvegicus [1]; 67% in the assay listed under Rattus norvegicus [2]; 75% in the assay listed under Rattus norvegicus [3]; 59% in the assay listed under Rattus norvegicus [4]; 76% in the assay filed under Rattus norvegicus [5]; 76% in the assay filed under Rattus norvegicus [6].

With `COC(=O)c1ccc(OCCCCCCCCCCCSC(C)=O)cc1`, the Activity in the assay filed under Rattus norvegicus [1] turned out to be 113%; in the assay listed under Rattus norvegicus [2] it was 98%; in the assay filed under Rattus norvegicus [3] it was 106%; in the assay listed under Rattus norvegicus [4], 63%; in the assay filed under Rattus norvegicus [5], 88%; in the assay filed under Rattus norvegicus [6] it was 66%.

On to `CCCCCCCCCCCCCCCCOc1ccc(C(=O)O)cc1[N+](=O)[O-]`, for which the Activity in the assay listed under Rattus norvegicus [1] worked out at 103%; in the assay filed under Rattus norvegicus [2] it was 101%; in the assay listed under Rattus norvegicus [3] it was 95%; in the assay filed under Rattus norvegicus [4] it was 122%; in the assay filed under Rattus norvegicus [5] it was 120%; in the assay listed under Rattus norvegicus [6], 93%.

With `CCCCCCCCCCCC(O)CCOc1ccc(C(=O)O)cc1` (stereo not drawn), the Activity was 116% in the assay filed under Rattus norvegicus [1]; 112% in the assay listed under Rattus norvegicus [2]; 105% in the assay filed under Rattus norvegicus [3]; 53% in the assay filed under Rattus norvegicus [4]; 60% in the assay listed under Rattus norvegicus [5]; 69% in the assay listed under Rattus norvegicus [6].

`CCCCNC(=O)CCCCCCCCCCOc1ccc(C(=O)OC)cc1`: the Activity in the assay listed under Rattus norvegicus [1] is reported as 96%; in the assay listed under Rattus norvegicus [2] it was 100%; in the assay filed under Rattus norvegicus [3] it was 99%; in the assay listed under Rattus norvegicus [4] it was 81%; in the assay listed under Rattus norvegicus [5] it was 97%; in the assay filed under Rattus norvegicus [6] it was 95%.

`CCCCCCCCCCCCCCCCOc1c(Br)cc(C(=O)OC)cc1[N+](=O)[O-]`: the Activity in the assay filed under Rattus norvegicus [1] is 97%; in the assay filed under Rattus norvegicus [2], 93%; in the assay filed under Rattus norvegicus [3], 93%; in the assay listed under Rattus norvegicus [4], 95%; in the assay listed under Rattus norvegicus [5], 101%; in the assay listed under Rattus norvegicus [6], 113%.

With `CCCCCCCCCCCCCC(C)(C)Oc1ccc(C(=O)O)cc1`, the Activity stood at 100% in the assay filed under Rattus norvegicus [1]; 120% in the assay listed under Rattus norvegicus [2]; 92% in the assay listed under Rattus norvegicus [3]; 83% in the assay filed under Rattus norvegicus [4]; 105% in the assay listed under Rattus norvegicus [5]; 127% in the assay listed under Rattus norvegicus [6].

With `CCCCCCCCCCCCCCCCOc1ccc(C(=O)OC2CCN(C)CC2)cc1`, the Activity in the assay filed under Rattus norvegicus [1] is 96%; in the assay filed under Rattus norvegicus [2], 87%; in the assay filed under Rattus norvegicus [3] it was 85%; in the assay filed under Rattus norvegicus [4], 117%; in the assay listed under Rattus norvegicus [5] it was 110%; in the assay listed under Rattus norvegicus [6], 100%.

With `CCCCCCCCCCCC1OC1CCCOc1ccc(C(=O)OC)cc1` (stereo not drawn), the Activity was 84% in the assay filed under Rattus norvegicus [1]; 89% in the assay filed under Rattus norvegicus [2]; 103% in the assay filed under Rattus norvegicus [3]; 65% in the assay filed under Rattus norvegicus [4]; 64% in the assay listed under Rattus norvegicus [5]; 74% in the assay listed under Rattus norvegicus [6].

As for `CCCCCCCCCCCCCC#CCOc1ccc(C(=O)O)cc1`, the Activity in the assay listed under Rattus norvegicus [1] is 82%; in the assay listed under Rattus norvegicus [2] it was 88%; in the assay filed under Rattus norvegicus [3], 98%; in the assay filed under Rattus norvegicus [4], 75%; in the assay listed under Rattus norvegicus [5], 65%; in the assay filed under Rattus norvegicus [6], 96%.

As to `CCCCOCCCCCCCCCCCOc1ccc(C(=O)O)cc1`, the Activity in the assay filed under Rattus norvegicus [1] is 97%; in the assay listed under Rattus norvegicus [2], 81%; in the assay filed under Rattus norvegicus [3], 75%; in the assay listed under Rattus norvegicus [4], 55%; in the assay filed under Rattus norvegicus [5] it was 67%; in the assay listed under Rattus norvegicus [6], 74%.

`CCCCNCCCCCCCCCCCOc1ccc(C(=O)O)cc1`: the Activity in the assay filed under Rattus norvegicus [1] is 100%; in the assay listed under Rattus norvegicus [2], 104%; in the assay listed under Rattus norvegicus [3] it was 98%; in the assay filed under Rattus norvegicus [4], 100%; in the assay listed under Rattus norvegicus [5], 103%; in the assay filed under Rattus norvegicus [6], 119%.

The record behind these values is ChEMBL document CHEMBL3272177, “Hypolipidemic alkoxybenzoic acids” (1976).
